Screening data as filed in PubChem BioAssay.
Rows were chosen to be rich in hits. Some 1.5% of all compounds tested hit in one or more screens of this group.
TCR-CD3 inh: human TCR-CD3 binding inhibition; 0.37% of 360,000 active; TAMRA-labeled TCR probe fluorescence, biochemical; AID 651800; inhibition, % at 9.4 µM;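 further: recombinant mutant TCR 2C K166C tagged with TAMRA read by polarization; 0% = receptor in buffer alone and 100% = receptor with positive control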
DAGLB inhibitor: diacylglycerol lipase beta (human) inhibition. inhibition, % at 5.17 µM. 0.059% of 340,000 active. Q8NCG7. HEK293T DAGLB membrane lysate, EnzChek fluorogenic substrate; in the data active means inhibition above about 34%;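 further: 0% = enzyme with vehicle and 100% = wells lacking enzyme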
ABHD4 inh: ABHD4 (mouse) inhibition, primary FP screen | Q8VD66 | purified mABHD4, FP-Rh probe fluorescence polarization | inhibition, % at 8.92 µM | 0.54% of 370,000 active | AID 720543;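 active means inhibition exceeding the mean over every tested compound plus 3 SD, cut at about 30% in these data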;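 further: 0% = plate median of compound wells and 100% = S159A mutant with DMSO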
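assay system = mABHD4 protein | compound dosing = single nominal dose of 8.92 µM, 0.89% DMSO final | read-out basis = percent inhibition of probe binding, normalized to plate controls | schedule = Enzyme–compound pre-incubation 45 min, then probe 60 min, both 25 °C | detection = fluorescence polarization, excitation 525 nm, emission 598 nm, BODIPY TMR filters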
HTRA1 inh: inhibitors of human serine peptidase HTRA1 | Q92743 | recombinant HTRA1, FP-rhodamine activity-based probe, fluorescence polarization | inhibition, % at 5.96 µM | 0.5% of 340,000 active | AID 504803; in the data active means inhibition above about 36%;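 further: 0% = enzyme with DMSO and 100% = wells lacking enzyme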
Target sequence (Q92743 whole entry, looked up): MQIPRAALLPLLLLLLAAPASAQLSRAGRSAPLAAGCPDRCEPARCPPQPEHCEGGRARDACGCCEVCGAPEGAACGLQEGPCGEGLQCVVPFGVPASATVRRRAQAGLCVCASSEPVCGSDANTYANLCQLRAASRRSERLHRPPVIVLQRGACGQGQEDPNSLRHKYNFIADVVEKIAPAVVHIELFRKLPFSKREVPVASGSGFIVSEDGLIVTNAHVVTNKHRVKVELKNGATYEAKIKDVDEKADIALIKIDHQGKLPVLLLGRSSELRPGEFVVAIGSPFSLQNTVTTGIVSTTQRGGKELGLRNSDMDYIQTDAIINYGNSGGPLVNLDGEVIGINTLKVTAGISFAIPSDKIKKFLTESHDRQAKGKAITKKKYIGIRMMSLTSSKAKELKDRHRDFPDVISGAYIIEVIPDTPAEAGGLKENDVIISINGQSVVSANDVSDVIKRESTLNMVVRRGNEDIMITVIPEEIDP
SIAE primary: human SIAE inhibition, primary screen. Q9HAT2. SIAE FP-Rh probe binding, fluorescence polarization. inhibition, % at 9.66 µM. 0.69% of 370,000 active. AID 1053197;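 active means inhibition above a cutoff: mean of compounds within the control limits plus 3 SD of those, cut at about 17% in these data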;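 further: 0% = plate median of compound wells and 100% = probe without SIAE protein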
HTRA1 inh conf: HTRA1 (human) inhibition, confirmation | shares compounds with HTRA1 inh | recombinant HTRA1, FP-rhodamine activity-based probe, fluorescence polarization | inhibition, % at 5.96 µM | 66% of 1,600 active | AID 540248;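 active means mean inhibition over three repeats above a set limit taken from the earlier primary screen, cut at about 37% in these data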;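 further: 0% = HTRA1 with DMSO and 100% = wells lacking HTRA1; inhibitors block probe binding so polarization drops and inhibition rises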
BSA probe FL: interferes with TAMRA-BSA probe, flagging TCR-CD3 hits. shares compounds with TCR-CD3 inh. AID 652035. TAMRA-labeled BSA probe fluorescence counterscreen. 10% of 1,200 active. inhibition, % at 9.4 µM; in the data active means inhibition above about 23%;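 further: 0% = buffer low control and 100% = reference high control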
TCR-CD3 inh conf: confirmation of human TCR-CD3 interaction inhibitors; AID 652036; 48% of 1,200 active; shares compounds with TCR-CD3 inh; inhibition, % at 9.4 µM; TAMRA-labeled TCR probe fluorescence binding assay
ABHD4 confirm: ABHD4 (mouse) inhibition, FP confirmation. purified mABHD4, FP-Rh probe fluorescence polarization. 55% of 1,800 active. inhibition, % at 8.92 µM. shares compounds with ABHD4 inh;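 active means mean inhibition across replicates above the hit cutoff set in the primary screen, cut at about 30% in these data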;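 further: 0% = wild-type ABHD4 with DMSO and 100% = catalytically dead S159A mutant with DMSO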
Starred values were filed as active, the others as inactive; . = not tested or not shown; + = active, no number. Unless noted, no stated cut-off is given here; in the data, active means inhibition above about 19%; inactive means the rest.

SMILES	TCR-CD3 inh	DAGLB inhibitor	ABHD4 inh	HTRA1 inh	SIAE primary	HTRA1 inh conf	ABHD4 confirm	others
CC1CCCC(C)N1/N=C/c1ccc(O)c(O)c1 (configuration not stated)	23*	4	36*	43*	6	29	12	BSA probe FL=-1;TCR-CD3 inh conf=20*
CC(C)CC(=O)N1CCC(C(=O)NCC2COc3ccccc3O2)CC1 (configuration not stated)	.	.	2	.	6	.	.
FC(F)(F)c1ccc2c(c1)C1C=CCC1C(c1ccncc1)N2 (configuration not stated)	-19	11	39*	52*	10	59*	13
N#Cc1c(N)nc2c3c(sc(=N)c2c1N)NC(=O)CC3c1c(F)cccc1Cl (configuration not stated)	10	5	35*	63*	0	25	17
Fc1cccc(Cl)c1CNc1ccc(N2CCCC2)cc1	5	12	32*	47*	11	32	49*
CC(C)N=c1scc(-c2cccs2)n1/N=C/c1ccc(O)c(O)c1O	7	11	41*	57*	14	65*	54*
CCCCCCCCCCCCCCCC[N+](C)(C)CC	4	6	47*	61*	0	167*	60*
Cc1oc2c(O)c(O)ccc2c(=O)c1-c1ccc(Cl)cc1	13	25	41*	69*	-1	91*	25
CCCCCCCCCCCCCCCC(O)C[N+](C)(C)CCO (configuration not stated)	-5	4	38*	+	1	66*	51*
COC(=O)C1=C(C)NC(=O)/C1=C\c1cc(C)n(-c2ccccc2)c1C	-3	3	7	20	6	.	.
CCCCCCCCCCCCCCCC[N+](C)(C)CCl	11	-1	50*	65*	-3	74*	12
COCCCNC(=O)c1ccc2c3c(onc13)-c1ccccc1C2=O	.	17	.	6	.	.	.
C=CCN1C(=O)[C@@H](CC(=O)NCc2ccc(OC)c(OC)c2)[C@]2(C(=O)OC)CCCCC=C12	.	.	-4	.	3	.	.
COc1cc(C(=O)NC2CCCCN(C)C2=O)cc(OC)c1OC (configuration not stated)	8	.	-3	.	1	.	.
CCOC(=O)[C@]12CCCC=C1N(CCCOC)C(=O)[C@@H]2CC(=O)NCCc1ccccc1OC	.	.	-8	.	1	.	.
CCOC(=O)CC1(Cc2ccccc2)Oc2ccccc2O1	2	.	-4	.	-2	.	.
Oc1cccc(C=NCc2ccccc2)c1O	29*	3	45*	55*	18*	62*	43*
COc1cc2c(cc1NC(=O)CSc1nnc(-c3cnccn3)n1-c1ccc(C)cc1)oc1ccccc12	.	.	2	.	3	.	.
CCN(CC)c1ccc(N=Cc2c(C)[nH]c3ccccc23)cc1	-5	10	36*	50*	14	22	30*
CC1CCN(S(=O)(=O)c2ccc(C(=O)OC(C)C(=O)NC3CCCCC3C)cc2)CC1 (configuration not stated)	-1	1	-1	1	-2	.	.
Cc1ccc(C)c(/C=C/C(=O)c2ccccc(=O)c2O)c1	11	16	38*	54*	11	59*	24
CCCC(=O)C1=C(c2ccccc2)C(C#N)(C#N)C(C#N)=C1N	1	3	38*	38*	13	55*	22
COC(=O)C1=C(C)N(C)C(C)=C(C(=O)OC)C1c1ccccc1C	-1	-1	-2	8	3	.	.
COc1cccc(/C=N/Nc2ccc([N+](=O)[O-])cn2)c1O	-4	6	5	4	3	.	.
Oc1ccc(N=Nc2ccccc2-c2nn[nH]n2)c(O)c1	2	20	68*	42*	16	67*	71*
SMILES	TCR-CD3 inh	DAGLB inhibitor	ABHD4 inh	HTRA1 inh	SIAE primary	HTRA1 inh conf	ABHD4 confirm	others
CCN(CC)c1ccc(N=C2C(=O)Nc3ccccc32)cc1	-5	2	46*	63*	15	44*	51*
O=C1CCc2cc(S(=O)(=O)Nc3ccc4c(c3)OCCO4)ccc2N1	.	.	2	.	12	.	.
Nc1[nH]c(C(=O)c2ccccc2)c(-c2cccc3ccccc23)c1C(=O)NCc1ccc(F)c(F)c1	-4	.	-1	.	-9	.	.
C[C@@H]1CN([C@H](C)CO)S(=O)(=O)c2ccc(Br)cc2O[C@H]1CN(C)CC1CCOCC1	1	.	2	.	1	.	.
Oc1ccc(/C=N/Nc2cc(N3CCCC3)nc(N3CCCC3)n2)cc1O	33*	5	35*	58*	22*	140*	40*
CC(C)Nc1ccc(Nc2ccnc3cc4ccccc4cc23)cc1	-2	14	31*	39*	8	46*	54*
O=C(O)c1cc(O)c2c(c1)[C@H]([C@H]1c3cc(C(=O)O)cc(O)c3C(=O)c3c(O[C@@H]4O[C@H](CO)[C@@H](O)[C@H](O)[C@H]4O)cccc31)c1cccc(OC3O[C@H](CO)[C@@H](O)[C@H](O)[C@H]3O)c1C2=O (some centres not stated)	137*	5	60*	40*	74*	19	5	BSA probe FL=-14;TCR-CD3 inh conf=135*
C[C@@H]1CN([C@H](C)CO)C(=O)c2c(c3ccccc3n2C)-c2ccccc2CO[C@@H]1CN(C)C(=O)CCN(C)C	-1	.	11	.	2	.	.
Cc1cccc(C(=O)OCC(=O)NC2CCCCCCC2)c1	-8	-4	-10	-10	-10	.	.
COc1ccc2c(c1)C(NC(=O)C(F)(F)F)CC21CCCCC1 (configuration not stated)	2	.	-9	.	-2	.	.
Nc1[nH]n(-c2ccccc2)c(=O)c1N=Nc1ccc2ncsc2c1	-6	27	48*	36*	13	26	65*
CCC(C)CNC(=O)CSc1nnc(-c2cccnc2)n1C1CCCCC1 (configuration not stated)	.	.	-2	.	7	.	.
Fc1ccc(C2=Nc3cccc4cccc(c34)N2)cc1	5	-4	9	0	3	.	.
O=C(N/N=C/c1cc(Br)c(O)c(Br)c1O)c1ccc2c(c1)OCCO2	25*	9	49*	44*	14	41*	58*	BSA probe FL=-33;TCR-CD3 inh conf=20*
O=C(O)c1ccc(/C=N/NC(=O)c2cc3ccccc3cc2O)cc1	1	1	31*	42*	13	16	-6
O=C(C(=O)N1CCC(CNS(=O)(=O)c2ccc(OC(F)(F)F)cc2)CC1)c1cc2ccccc2o1	-10	.	-11	.	-3	.	.
Cc1ccccc1CC(=O)NCCN1CCOCC1	3	-1	3	0	2	.	.
O=C(O)[C@H]1CCCC[C@H]1C(=O)Nc1ccc(Nc2ccccc2)cc1	-5	4	42*	67*	7	21	19
Cc1oc2c(O)c(O)ccc2c(=O)c1-c1ccccc1	8	4	41*	52*	7	41*	16
